According to ChEMBL document CHEMBL1138284, “Malaria causal prophylactic activity of imidazolidinedione derivatives” (J Med Chem, 2007):
Active and inactive are the calls of the source. The calls are words filed in the database; no cut-off is given here.

Tests used:
[1] = Metabolic stability assessed as half life in human liver microsomes
Plasmodium yoelii [2] = experiment: Protection against Plasmodium yoelii sporozoite infected mice (Mus musculus) as minimal active peroral dose; assay type: functional
Procedure, shortened: (§1)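 Mice challenged with Plasmodium yoelii sporozoites received a single oral dose of the test compound. Protection was scored at day 6 as the number of parasite-free mice out of 5 per dose group. The minimum active dose was taken as the lowest dose giving activity.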

[3] = Metabolic stability assessed as half life in mouse liver microsomes
Plasmodium yoelii [4] = experiment: Protection against Plasmodium yoelii sporozoite infected mice (Mus musculus) at 160 mg/kg peroral dose; assay type: functional, organism-based; set-up: dose 160 mg/kg; procedure, shortened: as §1
Plasmodium yoelii [5] = experiment: Protection against Plasmodium yoelii sporozoite infected mice (Mus musculus) at 40 mg/kg peroral dose; assay type: functional, organism-based; set-up: dose 40 mg/kg; procedure, shortened: as §1
Plasmodium yoelii [6] = experiment: Protection against Plasmodium yoelii sporozoite infection in mice (Mus musculus) at 10 mg/kg peroral dose; assay type: functional, organism-based; set-up: dose 10 mg/kg; procedure, shortened: as §1
Plasmodium falciparum [7] = experiment: Antimalarial activity against pyrimethamine-resistant Plasmodium falciparum W2; assay type: functional, organism-based
Plasmodium berghei = experiment: Antimalarial activity against Plasmodium berghei infected mice (Mus musculus); assay type: functional, organism-based
Plasmodium falciparum [8] = experiment: Antimalarial activity against pyrimethamine-sensitive Plasmodium falciparum D6; assay type: functional, organism-based
Plasmodium cynomolgi = experiment: Prophylactic parasite potency against Plasmodium cynomolgi sporozoite challenged rhesus monkey at 30 mg/kg/day Intramuscular dose for 3 days; assay type: functional
Procedure, shortened: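 Rhesus monkeys were inoculated with P. cynomolgi sporozoites and given 30 mg/kg IM once daily for 3 days, starting the day before inoculation; two monkeys per group, with untreated controls. Blood smears were taken daily from day 6 for 21 days, then 3×/week for 4 weeks, then 2×/week to 100 days after the last dose. Patency was the first smear-positive day.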

Plasmodium yoelii [9] = experiment: Protection against Plasmodium yoelii sporozoite infected mice (Mus musculus) as minimal active perorally daily dose over 3 days; assay type: functional
Procedure, shortened: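 Mice were challenged with P. yoelii sporozoites and dosed orally once daily for 3 consecutive days (days −1, 0, +1), starting the day before challenge. Protection was scored at day 6 as protected mice out of 5 per dose. The minimum active dose was taken from the dose series.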

[10] = Half life in iv dosed rat plasma; assay type: ADME, organism-based
Plasmodium yoelii [11] = experiment: Protection against Plasmodium yoelii sporozoite infected mice (Mus musculus) at 120 mg/kg peroral dose; assay type: functional, organism-based; set-up: dose 120 mg/kg
Plasmodium yoelii [12] = experiment: Protection against Plasmodium yoelii sporozoite infected mice (Mus musculus) at 480 mg/kg peroral dose; assay type: functional, organism-based; set-up: dose 480 mg/kg

Compound	half-life ([1]; liver microsomes)	Activity (Plasmodium yoelii [2])	half-life ([3]; liver microsomes)	Activity (Plasmodium yoelii [4])	Activity (Plasmodium falciparum [7])	Activity (Plasmodium berghei)	Activity (Plasmodium falciparum [8])	Activity (Plasmodium cynomolgi)	Activity (Plasmodium yoelii [9])	also measured
CCCC(=O)N/C(=N\C1=NC(=O)C(=O)N1c1ccc(Cl)c(Cl)c1)NC(C)C	< 10 min	<10 mg/kg	< 10 min	Active	–	–	–	–	–	Activity (Plasmodium yoelii [5]): Active; Activity (Plasmodium yoelii [6]): Active
CCC(CC)c1nc(Nc2ccc(Cl)c(Cl)c2)nc(NC(C)C)n1	> 60 min	–	> 60 min	–	inactive	inactive	inactive	–	–	–
CCCc1nc(Nc2ccc(Cl)c(Cl)c2)nc(NC(C)C)n1	–	–	–	–	inactive	inactive	inactive	–	–	–
CCC(CC)C(=O)N/C(=N/C1=NC(=O)C(=O)N1C(C)C)Nc1ccc(Cl)c(Cl)c1	> 60 min	>160 mg/kg	> 60 min	–	–	–	–	17 days	7.5 mg/kg	–
CC(C)Nc1nc(Nc2ccc(Cl)c(Cl)c2)nc(C(C)C)n1	–	–	–	–	inactive	inactive	inactive	–	–	–
CCC(CC)C(=O)N/C(=N\C1=NC(=O)C(=O)N1c1ccc(Cl)c(Cl)c1)NC(C)C	< 10 min	<10 mg/kg	< 10 min	Active	–	–	–	15 days	–	half-life [10]: < 10 min
CC(C)C(=O)N/C(=N/C1=NC(=O)C(=O)N1C(C)C)Nc1ccc(Cl)c(Cl)c1	–	>160 mg/kg	–	–	–	–	–	–	<30 mg/kg	–
CC(C)N/C(=N/C1=NC(=O)C(=O)N1c1ccc(Cl)c(Cl)c1)NC(=O)C(C)C	< 10 min	<10 mg/kg	< 10 min	Active	–	–	–	–	–	Activity (Plasmodium yoelii [5]): Active
CC(C)N1C(=O)C(=O)N=C1/N=C(/NC(=O)C(C)(C)C)Nc1ccc(Cl)c(Cl)c1	–	>160 mg/kg	–	–	–	–	–	40 days	>480 mg/kg	half-life ([1]; microsomes): > 60 min; Activity (Plasmodium yoelii [11]): inactive; half-life ([3]; microsomes): > 60 min; Activity (Plasmodium yoelii [12]): inactive
CC(C)N1C(=O)C(=O)N=C1N/C(=N\C(=O)OC(C)(C)C)Nc1ccc(Cl)c(Cl)c1	–	–	–	–	–	–	–	68 days	–	–
